The test system of assay [1] is Botrytis cinerea. As to the kind of experiment: Fungicidal activity against Botryotinia fuckeliana infected in drug-pretreated cucumber two seeded leaves assessed as decrease in disease index at 500 ug/ml (acetone Rvb = 1.53 +/-0.21%). Format: functional. An outline of the steps:
(§1)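 Greenhouse cucumber assay. Fungi kept on PDA at 4 °C and cultured at 24 ± 1 °C. Plants at the two-seed-leaf stage had leaves hand-sprayed at 500 μg/mL, then were inoculated and held at 24 ± 1 °C, >80% RH. Efficacy = (CK − PT)/CK × 100, from average disease indices.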

In assay [2] the test system is Cladosporium cucumerinum. As to the kind of experiment: Fungicidal activity against Cladosporium cucumerinum infected drug-pretreated cucumber two seeded leaves assessed as decrease in disease index at 500 ug/ml (acetone Rvb = 3.18 +/-0.75%). Format: functional. An outline of the steps: as §1
The test system of assay [3] is Rhizoctonia solani. Nature of the assay: Fungicidal activity against Rhizoctonia solani infected drug-pretreated cucumber two seeded leaves assessed as decrease in disease index at 500 ug/ml (acetone Rvb = 2.22 +/-0.79%). It is filed as functional. An outline of the steps:
as §1

Assay [4] concerns Corynespora cassiicola. Nature of the assay: Fungicidal activity against Corynespora cassiicola infected in drug-pretreated cucumber two seeded leaves assessed as decrease in disease index at 500 ug/ml (acetone Rvb = 5.23 +/-0.88%). It is filed as functional. An outline of the steps: as §1
Assay [5] relates to Corynespora cassiicola. Nature of the assay: Fungicidal activity against Corynespora cassiicola infected in drug-pretreated cucumber two seeded leaves assessed as decrease in disease index at 75% WP formulation (acetone Rvb = 5.23 +/-0.88%). Format: functional. An outline of the steps:
as §1

For assay [6], the system named is Cladosporium cucumerinum. As to the kind of experiment: Fungicidal activity against Cladosporium cucumerinum infected drug-pretreated cucumber two seeded leaves assessed as decrease in disease index at 40% EC formulation (acetone Rvb = 3.18 +/-0.75%).
Assay [7] deals with Botrytis cinerea. Nature of the assay: Fungicidal activity against Botryotinia fuckeliana infected in drug-pretreated cucumber two seeded leaves assessed as decrease in disease index at 40% SC formulation (acetone Rvb = 1.53 +/-0.21%). Format: functional. An outline of the steps:
as §1

Assay [8] deals with Rhizoctonia solani. Nature of the assay: Fungicidal activity against Rhizoctonia solani infected drug-pretreated cucumber two seeded leaves assessed as decrease in disease index at 3% AS formulation (acetone Rvb = 2.22 +/-0.79%). Format: functional. An outline of the steps:
as §1

On to `O=C(N/N=C/c1ccc(Cl)cc1)c1ccc(-c2ccccc2F)o1`, for which the Efficacy is recorded as 27% with Botrytis cinerea [1], 37.3% with Cladosporium cucumerinum [2], -5.2% with Rhizoctonia solani [3] and -3.05% in the assay on Corynespora cassiicola [4].

In the case of `O=C(N/N=C/c1ccccc1)c1ccc(-c2ccc(Cl)cc2)o1`, the Efficacy was 11% with Botrytis cinerea [1], -8.1% with Cladosporium cucumerinum [2], 10.2% in the assay with Rhizoctonia solani [3] and 50.78% in the assay on Corynespora cassiicola [4].

Regarding `O=C(N/N=C/c1ccccc1Cl)c1ccc(-c2ccc(F)cc2)o1`, the Efficacy is reported as 72% with Botrytis cinerea [1], -22% in the assay with Cladosporium cucumerinum [2], 8% with Rhizoctonia solani [3] and 13.87% in the assay on Corynespora cassiicola [4].

Regarding `O=[N+]([O-])c1ccccc1-c1ccc(-c2nnc(-c3ccc(Cl)cc3)o2)o1`, the Efficacy is on record as -30.02% in the assay on Botrytis cinerea [1], 17.2% in the assay on Cladosporium cucumerinum [2], 94.38% in the assay with Rhizoctonia solani [3] and 15.17% in the assay on Corynespora cassiicola [4].

`COc1ccc(-c2nnc(-c3ccc(-c4ccccc4[N+](=O)[O-])o3)o2)cc1`: the Efficacy is reported as 92.68% with Botrytis cinerea [1], 15% in the assay on Cladosporium cucumerinum [2], 48.48% with Rhizoctonia solani [3] and 48.61% with Corynespora cassiicola [4].

Consider `CCOc1ccc(-c2nnc(-c3ccc(-c4ccccc4[N+](=O)[O-])o3)o2)cc1`, for which the Efficacy stood at 33.75% in the assay on Botrytis cinerea [1], 8.89% in the assay on Cladosporium cucumerinum [2], 65.58% in the assay on Rhizoctonia solani [3] and 74.71% in the assay with Corynespora cassiicola [4].

Turning to `COc1ccc(-c2nnc(-c3ccc(-c4ccc([N+](=O)[O-])cc4)o3)o2)cc1`, the Efficacy in the assay on Botrytis cinerea [1] is recorded as 47.83%; in the assay with Cladosporium cucumerinum [2], 12.35%; in the assay on Rhizoctonia solani [3], -3.97%; in the assay with Corynespora cassiicola [4], 10.59%.

As for `CCOc1ccc(-c2nnc(-c3ccc(-c4ccc([N+](=O)[O-])cc4)o3)o2)cc1`, the Efficacy is 77.78% in the assay on Botrytis cinerea [1], 16.48% with Cladosporium cucumerinum [2], 63.47% in the assay with Rhizoctonia solani [3] and 25.49% in the assay with Corynespora cassiicola [4].

Consider `Fc1ccc(-c2ccc(-c3nnc(-c4ccccc4Cl)o3)o2)cc1`, for which the Efficacy in the assay on Botrytis cinerea [1] is 76.52%; in the assay on Cladosporium cucumerinum [2], 7.78%; with Rhizoctonia solani [3], 25.54%; in the assay on Corynespora cassiicola [4], 27.94%.

With `O=C(N/N=C/c1ccc(Br)cc1)c1ccc(-c2ccccc2Cl)o1`, the Efficacy is listed as 91.76% in the assay with Botrytis cinerea [1], 19.75% in the assay on Cladosporium cucumerinum [2], 57.85% in the assay on Rhizoctonia solani [3] and 28.79% in the assay on Corynespora cassiicola [4].

Take `CC(=O)N1N=C(c2ccc(-c3ccc(Cl)cc3)o2)OC1c1ccccc1` (stereo not drawn): the Efficacy is listed as 70.71% with Botrytis cinerea [1], 45.61% in the assay with Cladosporium cucumerinum [2], 69.09% with Rhizoctonia solani [3] and 35.29% with Corynespora cassiicola [4].

On to `CC(=O)N1N=C(c2ccc(-c3ccccc3Cl)o2)OC1c1ccc(Br)cc1` (stereo not drawn), for which the Efficacy in the assay on Botrytis cinerea [1] was 23.23%; in the assay with Cladosporium cucumerinum [2], 16.67%; with Rhizoctonia solani [3] it was 14.3%; with Corynespora cassiicola [4], 32.03%.

Regarding `CC(=O)N1N=C(c2ccc(-c3ccccc3F)o2)OC1c1ccc(Cl)cc1` (stereo not drawn), the Efficacy in the assay on Botrytis cinerea [1] turned out to be 18.89%; with Cladosporium cucumerinum [2], 31.11%; in the assay with Rhizoctonia solani [3], 66.28%; in the assay with Corynespora cassiicola [4], 28.85%.

For the compound `CC(=O)N1N=C(c2ccc(-c3ccc(F)cc3)o2)OC1c1ccccc1Cl` (stereo not drawn), the Efficacy with Botrytis cinerea [1] came to 76.28%; with Cladosporium cucumerinum [2], 40%; in the assay on Rhizoctonia solani [3], 31.03%; in the assay on Corynespora cassiicola [4], 28.72%.

For `CCC(=O)N1N=C(c2ccc(-c3ccccc3Cl)o2)OC1c1ccc(Br)cc1` (stereo not drawn), the Efficacy in the assay on Botrytis cinerea [1] was 13.91%; in the assay on Cladosporium cucumerinum [2] it was 23.98%; with Rhizoctonia solani [3], 63.87%; in the assay with Corynespora cassiicola [4], 41.18%.

As to `CCC(=O)N1N=C(c2ccc(-c3ccc(F)cc3)o2)OC1c1ccccc1Cl` (stereo not drawn), the Efficacy is listed as -24.9% in the assay with Botrytis cinerea [1], 31.48% in the assay on Cladosporium cucumerinum [2], 52.33% in the assay on Rhizoctonia solani [3] and 46.75% in the assay on Corynespora cassiicola [4].

`O=C(NNC(=O)c1ccc(-c2ccccc2Cl)o1)c1ccc(Br)cc1`: the Efficacy in the assay on Botrytis cinerea [1] amounted to 24.64%; in the assay on Cladosporium cucumerinum [2], 14.2%; in the assay on Rhizoctonia solani [3] it was 49.42%; with Corynespora cassiicola [4], 8.24%.

`Cc1ccc(C(=O)NNC(=O)c2ccc(-c3ccc(Cl)cc3)o2)cc1`: the Efficacy in the assay with Botrytis cinerea [1] came to 4.35%; in the assay on Cladosporium cucumerinum [2], 29.8%; with Rhizoctonia solani [3], 19.8%; in the assay on Corynespora cassiicola [4] it was 50.87%.

`O=C(NNC(=O)c1ccc(-c2ccccc2[N+](=O)[O-])o1)c1ccc(Cl)cc1`: the Efficacy in the assay on Botrytis cinerea [1] is on record as 79.58%; with Cladosporium cucumerinum [2], 14.44%; in the assay with Rhizoctonia solani [3] it was 95.56%; with Corynespora cassiicola [4] it was 66.09%.

Consider `COc1ccc(C(=O)NNC(=O)c2ccc(-c3ccccc3[N+](=O)[O-])o2)cc1`, for which the Efficacy in the assay with Botrytis cinerea [1] was 35.5%; with Cladosporium cucumerinum [2] it was 2.61%; in the assay with Rhizoctonia solani [3] it was 56.45%; in the assay on Corynespora cassiicola [4], 28.35%.

As for `CCOc1ccc(C(=O)NNC(=O)c2ccc(-c3ccccc3[N+](=O)[O-])o2)cc1`, the Efficacy in the assay with Botrytis cinerea [1] was -43.27%; with Cladosporium cucumerinum [2], 10%; in the assay on Rhizoctonia solani [3] it was 78.93%; in the assay on Corynespora cassiicola [4], 18.82%.

Turning to `COc1ccc(C(=O)NNC(=O)c2ccc(-c3ccc([N+](=O)[O-])cc3)o2)cc1`, the Efficacy with Botrytis cinerea [1] was 29.9%; in the assay with Cladosporium cucumerinum [2], 57.89%; in the assay on Rhizoctonia solani [3] it was 24.45%; in the assay with Corynespora cassiicola [4], 36.36%.

Regarding `CCOc1ccc(C(=O)NNC(=O)c2ccc(-c3ccc([N+](=O)[O-])cc3)o2)cc1`, the Efficacy with Botrytis cinerea [1] is on record as 79.13%; in the assay on Cladosporium cucumerinum [2] it was 28.35%; in the assay with Rhizoctonia solani [3] it was 71.9%; in the assay on Corynespora cassiicola [4], 38.24%.

In the case of `O=C(NNC(=O)c1ccccc1Cl)c1ccc(-c2ccc(F)cc2)o1`, the Efficacy came to 89.57% with Botrytis cinerea [1], 30.32% with Cladosporium cucumerinum [2], 69.35% in the assay on Rhizoctonia solani [3] and 34.26% in the assay on Corynespora cassiicola [4].

For the compound `Clc1ccccc1-c1ccc(-c2nnc(-c3ccc(Br)cc3)o2)o1`, the Efficacy in the assay on Botrytis cinerea [1] was -2.61%; in the assay with Cladosporium cucumerinum [2] it was 17.9%; in the assay with Rhizoctonia solani [3], -1.16%; in the assay with Corynespora cassiicola [4] it was 90.59%.

On to `Cc1ccc(-c2nnc(-c3ccc(-c4ccc(Cl)cc4)o3)o2)cc1`, for which the Efficacy with Botrytis cinerea [1] is recorded as 42.38%; with Cladosporium cucumerinum [2], 5.85%; in the assay on Rhizoctonia solani [3] it was 24.13%; with Corynespora cassiicola [4], 28.24%.

Take `N#Cc1c(Cl)c(Cl)c(Cl)c(C#N)c1Cl` [CHLOROTHALONIL]: the Efficacy in the assay with Corynespora cassiicola [5] was 93.53%.

Turning to `C[Si](Cn1cncn1)(c1ccc(F)cc1)c1ccc(F)cc1` [FLUSILAZOLE], in the assay on Cladosporium cucumerinum [6], the Efficacy stood at 95.56%.

Consider `Cc1cc(C)nc(Nc2ccccc2)n1` [PYRIMETHANIL], for which the Efficacy with Botrytis cinerea [7] is listed as 69.57%.

Take `OCC1=C[C@H](N[C@H]2C[C@H](CO)[C@@H](O[C@@H]3O[C@H](CO)[C@@H](O)[C@H](O)[C@H]3O)[C@H](O)[C@H]2O)[C@H](O)[C@@H](O)[C@@H]1O` [VALIDAMYCIN]: in the assay on Rhizoctonia solani [8], the Efficacy worked out at 93.68%.

The record behind these values is ChEMBL document CHEMBL3045525, “Synthesis and fungicidal activity of novel 2,5-disubstituted-1,3,4-oxadiazole derivatives” (2012).
